Assay results reported in ChEMBL document CHEMBL4808178 (J Med Chem, 2021).
The source made the active and inactive calls. No cut-off for these calls is given here.

Columns and labels:
[1] = system: HCT-116; experiment: Induction of apoptosis in human HCT116 cells assessed as late apoptotic cells at 10 uM after 24 hrs by annexin V-FITC/propidium iodide staining based flow cytometry (reference value: 5.1%); type: functional
[2] = system: HCT-116; experiment: Induction of apoptosis in human HCT116 cells assessed as late apoptotic cells at 20 uM after 24 hrs by annexin V-FITC/propidium iodide staining based flow cytometry (reference value: 5.1%); type: functional
[3] = system: HCT-116; experiment: Induction of apoptosis in human HCT116 cells assessed as upregulation of cleaved PARP level at 20 uM incubated for 24 hrs by Western blot analysis; type: functional, cell-based
Method in brief: (§1)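 HCT-116 cells at 2 × 10⁵ cells/mL in DMEM/10% FBS, grown 12 h at 37 °C, then treated 24 h (vehicle DMSO). Lysates quantified by BCA, run on 10% SDS-PAGE, PVDF transfer, blocked in 5% milk/TBST, primary antibodies 4 °C overnight, HRP secondary 2 h, chemiluminescent detection; normalized to β-actin, n = 3.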

[4] = target: T1, Aldehyde dehydrogenase 1A1 (Homo sapiens) (UniProt P00352); experiment: (§2) Inhibition of human ALDH1A1 incubated for 2 hrs
T1 sequence (whole entry): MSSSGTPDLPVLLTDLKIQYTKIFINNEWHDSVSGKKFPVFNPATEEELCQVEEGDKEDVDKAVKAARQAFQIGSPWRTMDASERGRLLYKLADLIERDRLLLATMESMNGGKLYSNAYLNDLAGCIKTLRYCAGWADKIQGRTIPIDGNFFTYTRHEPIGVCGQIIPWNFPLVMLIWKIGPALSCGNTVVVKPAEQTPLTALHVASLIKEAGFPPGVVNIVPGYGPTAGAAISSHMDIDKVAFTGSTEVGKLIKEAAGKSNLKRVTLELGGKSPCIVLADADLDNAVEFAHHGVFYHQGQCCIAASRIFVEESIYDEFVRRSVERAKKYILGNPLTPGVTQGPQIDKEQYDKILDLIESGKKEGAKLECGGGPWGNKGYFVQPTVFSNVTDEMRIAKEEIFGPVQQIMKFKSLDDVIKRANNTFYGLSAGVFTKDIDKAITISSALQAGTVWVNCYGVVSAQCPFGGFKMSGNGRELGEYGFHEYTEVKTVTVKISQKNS

[5] = target: T2, Aldehyde dehydrogenase 1A1 (Homo sapiens, UniProt P00352); experiment: as §2
T2 sequence (P00352 whole entry): T1 sequence (whole entry)

[6] = target: T1, Aldehyde dehydrogenase 1A1 (Homo sapiens); experiment: Inhibition of ALDH1A1 in human HCT116 cells at 20 uM after 24 hrs by aldefluor staining based fluorescence analysis; type: cell-based; conditions: HCT-116
Method in brief: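 HCT-116 cells, 2 × 10⁵/well, grown overnight at 37 °C, 5% CO₂, then treated 24 h (vehicle DMSO). Aldefluor staining read in FITC channel by FACS for proportion of ALDH⁺ cells; DEAB-pretreated cells set baseline fluorescence.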

[7] = system: HCT-116; experiment: Antitumor activity against human HCT116 cells xenografted in BALB/c athymic nude mouse assessed as tumor growth inhibition at 90 mg/kg, po administered twice daily for 4 weeks and measured every 3 days; type: functional; conditions: HCT-116, po, 672 h, read-out: TGI
Method in brief: (§3)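 Male BALB/c athymic nude mice, 5 weeks old, 16−18 g, given 0.2 mL of 5 × 10⁷ cells/mL HCT-116 in right armpit. At about 100 mm³, randomized to groups of five; intragastric dosing twice daily for 4 weeks. Tumor volume and body weight every 3 days; tumors weighed after sacrifice; organs HE-stained.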

[8] = system: HCT-116; experiment: Inhibition of cell invasion in human HCT-116 cells at 5 uM after 24 hrs by crystal violet staining based inverted microscopic analysis; type: functional
Method in brief: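 Transwell chambers ([…]); 1 × 10⁵ HCT-116 cells in serum-free medium in upper compartment, DMEM + 10% FBS as chemoattractant below; treated 24 h (vehicle DMSO); non-invading cells swabbed off, lower-surface cells crystal violet stained 30 min, counted by inverted microscope; mean ± SD, n = 3.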

[9] = system: HCT-116; experiment: Induction of apoptosis in human HCT116 cells assessed as late apoptotic cells at 5 uM after 24 hrs by annexin V-FITC/propidium iodide staining based flow cytometry (reference value: 5.1%); type: functional
[10] = system: HCT-116; experiment: Induction of apoptosis in human HCT116 cells assessed as upregulation of cleaved caspase 9 level at 20 uM incubated for 24 hrs by Western blot analysis; type: functional, cell-based; method in brief: as §1
[11] = system: HCT-116; experiment: Antitumor activity against human HCT116 cells xenografted in BALB/c athymic nude mouse assessed as tumor growth inhibition at 60 mg/kg, po administered twice daily for 4 weeks and measured every 3 days; type: functional; conditions: HCT-116, po, 672 h, read-out: TGI; method in brief: as §3
[12] = system: HCT-116; experiment: Induction of apoptosis in human HCT116 cells assessed as viable cells at 20 uM after 24 hrs by annexin V-FITC/propidium iodide staining based flow cytometry (reference value: 88.3%); type: functional; conditions: read-out: Activity

Q: `O=C(NCCO)c1ccc2c(c1)nc(Nc1cccc(Cl)c1)c1ccncc12` was tested. Which Activity [1] did it give?
A: 23.4%

Q: And the Activity [2]?
A: 32.9%

Q: And the Activity [3]?
A: Active

Q: And the inhibition [4]?
A: Dose-Dependent Effect

Q: What about the IC50 [5] of the same compound?
A: 100 nM

Q: What about the inhibition [6] of the same compound?
A: 96%

Q: And the inhibition in vivo at 90 mg/kg [7]?
A: 69%

Q: And the Activity [8]?
A: Active

Q: And the Activity [9]?
A: 14.3%

Q: What about the Activity [10] of the same compound?
A: Active

Q: What about the inhibition in vivo at 60 mg/kg [11] of the same compound?
A: 59%

Q: And the viability at 20 µM [12]?
A: 36%
